In assay [1] the target is Pf Adenylosuccinate Synthase (Plasmodium falciparum, UniProt Q9U8D3). The assay can be described thus: adenylosuccinate synthetase biochemical assay.
In the next assay the test system is P. falciparum strain 3d7. Kind of assay: erythrocyte-based P. falciparum strain 3d7 infection. Conditions: Plasmodium falciparum, 3D7, read-out: EC50 against P. falciparum in vitro. The assay is classed as cell-based. Summed up: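 P. falciparum was grown in erythrocytes. The primary screen used 1.25 μM, and ≥50% growth inhibition counted as a hit. Hits were retested in 8-point dose-response curves for EC₅₀ against sulfadoxine-resistant 3D7 and multidrug-resistant W2. Compounds with CC₅₀/EC₅₀ <5 (Huh7 cells) or that quenched fluorescence were excluded.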

The target in assay [2] is T1, Pf N-Myristoyl Transferase (Plasmodium falciparum, UniProt Q8ILW6).
T1 sequence (Q8ILW6 1-410): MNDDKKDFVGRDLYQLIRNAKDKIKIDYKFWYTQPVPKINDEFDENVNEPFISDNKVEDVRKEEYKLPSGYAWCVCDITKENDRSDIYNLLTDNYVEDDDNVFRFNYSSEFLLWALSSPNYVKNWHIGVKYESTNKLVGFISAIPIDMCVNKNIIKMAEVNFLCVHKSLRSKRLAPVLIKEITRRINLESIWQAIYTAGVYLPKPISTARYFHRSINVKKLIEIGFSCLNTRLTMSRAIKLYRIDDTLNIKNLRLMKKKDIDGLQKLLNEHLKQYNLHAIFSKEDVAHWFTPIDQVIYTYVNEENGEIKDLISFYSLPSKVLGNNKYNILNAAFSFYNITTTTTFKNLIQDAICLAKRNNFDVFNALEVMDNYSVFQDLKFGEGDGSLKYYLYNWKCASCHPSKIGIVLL
The assay can be described thus: N-myristoyltransferase biochemical assay. Conditions: read-out: NMT IC50, positive control.

Another assay has as its target T2, Pf dUTPase (Plasmodium falciparum, UniProt Q8II92).
T2 sequence (Q8II92 1-173): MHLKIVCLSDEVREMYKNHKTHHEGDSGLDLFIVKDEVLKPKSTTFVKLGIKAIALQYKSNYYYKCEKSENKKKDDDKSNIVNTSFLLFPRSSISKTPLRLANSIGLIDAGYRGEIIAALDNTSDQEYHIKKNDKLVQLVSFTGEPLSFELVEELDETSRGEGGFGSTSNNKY
The assay can be described thus: dUTPase biochemical assay.

Data on four compounds can be found in publication PMC3108854 (Molecular and biochemical parasitology, 2010).

Chain of Pf Adenylosuccinate Synthase (Q9U8D3 whole entry): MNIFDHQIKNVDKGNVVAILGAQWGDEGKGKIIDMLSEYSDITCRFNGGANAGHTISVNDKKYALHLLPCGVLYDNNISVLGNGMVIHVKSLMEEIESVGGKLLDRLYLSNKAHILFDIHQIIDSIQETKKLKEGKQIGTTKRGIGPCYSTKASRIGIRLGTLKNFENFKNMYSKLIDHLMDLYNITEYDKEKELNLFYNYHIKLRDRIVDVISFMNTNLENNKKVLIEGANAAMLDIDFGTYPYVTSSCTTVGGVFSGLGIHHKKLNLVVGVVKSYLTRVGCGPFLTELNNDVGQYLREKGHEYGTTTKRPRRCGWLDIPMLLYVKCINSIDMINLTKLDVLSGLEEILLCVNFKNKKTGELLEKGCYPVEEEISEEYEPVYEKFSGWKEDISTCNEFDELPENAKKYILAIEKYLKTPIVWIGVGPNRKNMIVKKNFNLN

With `O=CN(O)CC(=O)O` [Hadacidin], inhibition in assay [1] was half-maximal at 62 µM (IC50).
Consider `O=P(O)(O)C(O)(Cc1ccccc1)P(=O)(O)O` [(1-hydroxy-2-phenylethylidene)bis-phosphonic acid], for which the EC50 (commonly the concentration needed to bring the measured effect to its halfway point) in the assay with P. falciparum strain 3d7 was about 7.05 µM.
In the case of `O=C(O)C1=CC(=C(c2ccc(O)c(C(=O)O)c2)c2ccc(O)c(C(=O)O)c2)C=CC1=O` [aurintricarboxylate], in assay [2], the IC50 (commonly the midpoint of a concentration-inhibition curve) is about 3000 nM.
For the compound `O=c1ccn([C@H]2C[C@H](O)[C@@H](COC(c3ccccc3)(c3ccccc3)c3ccccc3)O2)c(=O)[nH]1` [2′-deoxy-5′-O-(triphenylmethyl)uridine], the IC50 on Pf dUTPase is 2400 nM.
